The source made the active and inactive calls. No cut-off for these calls is given here.
System: Vaccinia virus
Experiment: Antiviral activity against Vaccinia virus infected in HELF assessed as virus-induced cytopathogenicity at 20 to 100 uM after 4 days by microscopy
Type: functional, organism-based
Details: Orthopoxvirus vaccinia
Summary of the method: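 Near-confluent MDCK (influenza) or confluent HEL monolayers were inoculated with 100 CCID50 of virus. After 1-h adsorption, residual virus was removed, and cells were incubated with fivefold serial dilutions of compound. Cytopathicity was scored microscopically once untreated infected controls reached complete CPE. Minimal cytotoxic concentration was read as microscopically visible alteration of cell morphology.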

C[C@H](NC(=O)[C@]1(Cc2ccccc2)CCN1C(=O)OCC1c2ccccc2-c2ccccc21)C(N)=O
Activity: inactive

From ChEMBL document CHEMBL1671794, “Synthesis and SAR studies on azetidine-containing dipeptides as HCMV inhibitors” (Bioorg Med Chem, 2011)
